# Test results from ChEMBL document CHEMBL1240409, “Design, synthesis and evaluation of (E)-alpha-benzylthio chalcones as novel inhibitors of BCR-ABL kinase” (Bioorg Med Chem, 2010).
# Columns and labels:
# K562 = experiment: Growth inhibition of human K562 cells expressing p210Bcr/Abl after 96 hrs by trypan blue exclusion assay; assay type: functional, cell-based; details: K562, 96 h
# Procedure, shortened: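 K562 cells were kept in RPMI with 10% FBS and penicillin–streptomycin at 37 °C under 5% CO2. Cells were seeded at 1 × 10^5 cells/mL with a range of compound concentrations, using DMSO as the negative control. After 96 h, viability was counted by Trypan blue exclusion and expressed as percent of DMSO control to derive GI50.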
# DU-145 = experiment: Growth inhibition of human DU145 cells after 96 hrs by trypan blue exclusion assay; assay type: functional; details: DU-145, 96 h
SMILES,GI50 (K562) [µM],GI50 (DU-145) [µM]
O=C(/C(=C\c1ccc(Br)cc1)S(=O)(=O)c1ccccc1Br)c1ccc(Br)cc1,1,1
O=C(/C(=C\c1ccc(Cl)cc1)S(=O)(=O)c1ccc(Cl)cc1)c1ccc(Cl)cc1,10,25
COc1ccc(/C=C(/Sc2ccc(Br)cc2)C(=O)c2ccc(Br)cc2)cc1,1,25
O=C(/C(=C\c1ccc(F)cc1Cl)S(=O)(=O)c1ccc(Br)cc1)c1ccc(Br)cc1,25,50
Cc1ccc(CS/C(=C/c2ccc(Cl)c([N+](=O)[O-])c2)C(=O)c2ccc(C(=O)O)cc2)cc1,1,1
Cc1ccc(C)c(/C=C(/SCc2ccc(Cl)cc2)C(=O)c2ccc(Cl)cc2)c1,10,10
COc1ccc(/C=C(/SCc2ccc(Cl)cc2)C(=O)c2ccc(C(=O)O)cc2)cc1,10,10
O=C(/C(=C\c1ccc(O)c([N+](=O)[O-])c1)SCc1ccccc1Cl)c1ccc(Cl)cc1,10,10
Cc1cc(C)cc(/C=C(/SCc2ccc(F)cc2)C(=O)c2ccc(Br)cc2)c1,1,10
Cc1ccc(S/C(=C/c2cc(Cl)cc(Cl)c2Cl)C(=O)c2ccc(Cl)cc2)cc1,50,50
Cc1ccc(S(=O)(=O)/C(=C/c2ccc(Oc3ccccc3)cc2)C(=O)c2ccc(Cl)cc2)cc1,1,1
O=C(/C(=C\c1ccc(Br)c(O)c1)S(=O)(=O)c1ccc(Br)cc1)c1ccc(Br)cc1,50,50
O=C(/C(=C\c1c[nH]c2ccc(Br)cc12)SCc1ccc(Cl)cc1Cl)c1ccc(Cl)cc1,1,10
O=C(/C(=C\c1ccc(O)c([N+](=O)[O-])c1)S(=O)(=O)Cc1ccc(Br)cc1)c1ccc(Br)cc1,1,10
COc1ccc(/C=C(/SCc2ccc(Cl)cc2)C(=O)c2ccc(Br)cc2)cc1,1,10
Cc1ccc(CS(=O)(=O)/C(=C/c2ccccc2OCc2ccccc2)C(=O)c2ccc(Cl)cc2)cc1,1,1
O=C(C(=Cc1ccc(I)cc1)S(=O)(=O)Cc1ccc(I)cc1)c1ccc(Br)cc1,> 50,20
COc1ccccc1/C=C(/Sc1ccc(C)cc1)C(=O)c1ccc(Cl)cc1,10,25
O=C(/C(=C\c1ccc(O)cc1)S(=O)(=O)Cc1ccc(Cl)c(Cl)c1)c1ccc(Cl)cc1,10,10
COc1ccccc1/C=C(/SCc1ccccc1F)C(=O)c1ccc(Cl)cc1,1,10
CSc1ccc(/C=C(/SCc2ccc(Cl)cc2)C(=O)c2ccc(C(=O)O)cc2)cc1,> 100,> 100

SMILES,GI50 (K562) [µM],GI50 (DU-145) [µM]
Cc1ccc(S/C(=C/c2sccc2C)C(=O)c2ccc(Br)cc2)cc1,50,50
Cc1ccc(S(=O)(=O)/C(=C/c2cc(C)cc(C)c2)C(=O)c2ccc(Cl)cc2)cc1,1,1
COc1cc(OC)c(/C=C(/SCc2ccc(Cl)cc2)C(=O)c2ccc([N+](=O)[O-])cc2)c(OC)c1,50,> 100
O=C(/C(=C\c1ccc(O)cc1)SCc1ccc(Cl)cc1)c1ccc(Br)cc1,1,10
CCOc1ccc(/C=C(\C(=O)c2ccc(Cl)cc2)S(=O)(=O)Cc2ccc(C)cc2)cc1OC,10,10
Cc1ccc(S/C(=C/c2c[nH]c3ccccc23)C(=O)c2ccc(Cl)cc2)cc1,1,10
Nc1c(Br)cc(Br)cc1/C=C(/Sc1ccc(Br)cc1)C(=O)c1ccc(Br)cc1,> 100,> 100
O=C(/C(=C\c1cc(Br)c(O)c(Br)c1)SCc1ccc(Br)cc1)c1ccc(Br)cc1,10,1
CN(C)c1ccc(/C=C(\C(=O)c2ccc(C(=O)O)cc2)S(=O)(=O)Cc2ccc(Cl)cc2)cc1,> 100,> 100
COc1ccc(C(=O)C(=Cc2ccc(Br)cc2)S(=O)(=O)Cc2ccc(Br)cc2)cc1,1,1
COc1ccc(/C=C(\C(=O)c2ccc(Br)cc2)S(=O)(=O)Cc2ccc(Cl)cc2)c(O)c1,10,10
O=C(/C(=C\c1ccc[nH]1)SCc1ccc(Cl)cc1)c1ccc(Cl)cc1,10,10
Cc1ccc(CS/C(=C/c2c(O)cc(O)cc2O)C(=O)c2ccc(Cl)cc2)cc1,50,50
O=C(/C(=C\c1ccc(O)cc1)SCc1ccc(Cl)c(Cl)c1)c1ccc(Cl)cc1,1,1
O=C(O)c1ccc(C(=O)/C(=C\c2ccc(Br)c([N+](=O)[O-])c2)SCc2ccccc2Cl)cc1,1,1
CN1CCN(c2ccc(/C=C(/SCc3ccc(Br)cc3)C(=O)c3ccc(C(=O)O)cc3)cc2[N+](=O)[O-])CC1,1,10
O=C(/C(=C\c1ccccc1OCc1ccccc1)S(=O)(=O)c1ccc(Br)cc1)c1ccc(Cl)cc1,1,1
Cc1ccc(CS/C(=C/c2cccc(Cl)c2Cl)C(=O)c2ccc(Cl)cc2)cc1,25,25
O=C(/C(=C\c1ccc(O)c([N+](=O)[O-])c1)SCc1ccc(Br)cc1)c1ccc(Cl)cc1Cl,1,10
COc1ccc(/C=C(\C(=O)c2ccc(Br)cc2)S(=O)(=O)c2ccc(C)cc2)cc1,1,1
COc1cc(OC)c(/C=C(\C(=O)c2ccc(Br)cc2)S(=O)(=O)c2ccc(Br)cc2)c(OC)c1,> 100,> 100

SMILES,GI50 (K562) [µM],GI50 (DU-145) [µM]
Cc1ccc(CS/C(=C/c2ccc(Cl)cc2)C(=O)c2ccc(Cl)cc2)cc1,1,10
COc1ccccc1/C=C(/SCc1ccc(F)cc1)C(=O)c1ccc(Br)cc1,10,10
O=C(/C(=C\c1ccccc1OCc1ccccc1)Sc1ccccc1Cl)c1ccccc1Cl,50,50
COc1cc(OC)c(C=C(C(=O)c2ccc(Cl)cc2)[S+]([O-])Cc2ccccc2Cl)c(OC)c1 (centres undefined),50,10
COc1ccc(/C=C(\C(=O)c2ccc(Br)cc2)S(=O)(=O)c2ccc(Br)cc2)cc1,10,25
O=C(/C(=C\c1ccc(Br)c([N+](=O)[O-])c1)Sc1ccc(Br)cc1)c1ccc(Br)cc1,1,1
O=C(/C(=C\c1ccc(O)cc1)SCc1ccc(Cl)cc1)c1ccc(Cl)cc1,1,10
COc1ccc(/C=C(/SCc2ccc(F)cc2)C(=O)c2ccc(Cl)cc2)c(OC)c1OC,10,10
COc1ccc(/C=C(\C(=O)c2ccc(Cl)cc2)S(=O)(=O)Cc2ccccc2Cl)cc1,25,50
O=C(/C(=C\c1ccc2ccccc2n1)SCc1ccc(F)cc1)c1ccc(Br)cc1,25,25
Cc1ccc(S/C(=C/c2cc([N+](=O)[O-])ccc2F)C(=O)c2ccc(Cl)cc2)cc1,1,10
O=C(O)c1cc(/C=C(\C(=O)c2c(F)c(F)c(F)c(F)c2F)S(=O)(=O)c2ccc(Br)cc2)ccc1O,> 100,> 100
O=C(/C(=C\c1ccc(I)cc1)Sc1ccc(Br)cc1)c1ccc(Br)cc1,1,1
COc1cc(OC)c(/C=C(/Sc2ccc(C)cc2)C(=O)c2ccc(Cl)cc2)c(OC)c1,25,> 100
CCOc1ccc(/C=C(/Sc2ccc(C)cc2)C(=O)c2ccc(Br)cc2)cc1OC,1,50
O=C(/C(=C\c1c(O)cc(O)cc1O)S(=O)(=O)c1ccc(Br)cc1)c1ccc(Cl)cc1,> 100,> 100
Cc1ccc(S/C(=C/c2ccc(C)s2)C(=O)c2ccc(Br)cc2)cc1,50,> 100
O=C(/C(=C\c1ccc(Br)cc1)S(=O)(=O)c1ccc(Br)cc1)c1ccc(Br)cc1,10,10
Cc1ccc(CS/C(=C/c2ccc(O)cc2)C(=O)c2ccc(Cl)cc2)cc1,1,10
CC(=O)Oc1ccc(/C=C(\C(=O)c2ccc(Cl)cc2)S(=O)(=O)c2ccc(C)cc2)cc1,10,25
